The target in assay [1] is human KCa1.1 channel (HSlo) (Homo sapiens, UniProt Q12791). As to the kind of experiment: Whole-cell patch clamp inhibition of cloned human KCa1.1. The assay is classed as cell-based. As to conditions: read-out: inhibition of outward current. A digest of the protocol: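 Whole-cell clamp of HEK293 stably expressing N-terminal Flag-tagged human HSlo. Pipette: KCl/EGTA/Hepes-KOH pH 7.2, 0.5 μM free Ca2+. Bath: NaCl-based pH 7.4. Steps from −80 mV to +100 mV (+10 mV, 100 ms), 5 kHz filter, P/5 leak correction, paxilline-resistant current subtracted. Toxin (50 nM) gravity-perfused; −80→+50 mV pulses every 10 s tracked onset/washout. KI from one-site fit; Kd from kinetic ratio.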
(In general: In patch-clamp work, channel activity is measured electrically.)

The nature of assay [2]: Biological activity of deprotected IbTx-D19C. Conditions: after selective thiol deprotection using AgBF4; methionine sulfoxide (Met^29).
Another assay addresses KCa1.1 (UniProt Q12791). Conditions: cited from earlier work.

Where no end group is shown, it is not given here. [ ]: non-standard residue; d: D form. Met(O) = CS(=O)CC[C@H](N)C(=O)O

Chain of human KCa1.1 channel (HSlo) (Q12791 whole entry, the tested form may be a part): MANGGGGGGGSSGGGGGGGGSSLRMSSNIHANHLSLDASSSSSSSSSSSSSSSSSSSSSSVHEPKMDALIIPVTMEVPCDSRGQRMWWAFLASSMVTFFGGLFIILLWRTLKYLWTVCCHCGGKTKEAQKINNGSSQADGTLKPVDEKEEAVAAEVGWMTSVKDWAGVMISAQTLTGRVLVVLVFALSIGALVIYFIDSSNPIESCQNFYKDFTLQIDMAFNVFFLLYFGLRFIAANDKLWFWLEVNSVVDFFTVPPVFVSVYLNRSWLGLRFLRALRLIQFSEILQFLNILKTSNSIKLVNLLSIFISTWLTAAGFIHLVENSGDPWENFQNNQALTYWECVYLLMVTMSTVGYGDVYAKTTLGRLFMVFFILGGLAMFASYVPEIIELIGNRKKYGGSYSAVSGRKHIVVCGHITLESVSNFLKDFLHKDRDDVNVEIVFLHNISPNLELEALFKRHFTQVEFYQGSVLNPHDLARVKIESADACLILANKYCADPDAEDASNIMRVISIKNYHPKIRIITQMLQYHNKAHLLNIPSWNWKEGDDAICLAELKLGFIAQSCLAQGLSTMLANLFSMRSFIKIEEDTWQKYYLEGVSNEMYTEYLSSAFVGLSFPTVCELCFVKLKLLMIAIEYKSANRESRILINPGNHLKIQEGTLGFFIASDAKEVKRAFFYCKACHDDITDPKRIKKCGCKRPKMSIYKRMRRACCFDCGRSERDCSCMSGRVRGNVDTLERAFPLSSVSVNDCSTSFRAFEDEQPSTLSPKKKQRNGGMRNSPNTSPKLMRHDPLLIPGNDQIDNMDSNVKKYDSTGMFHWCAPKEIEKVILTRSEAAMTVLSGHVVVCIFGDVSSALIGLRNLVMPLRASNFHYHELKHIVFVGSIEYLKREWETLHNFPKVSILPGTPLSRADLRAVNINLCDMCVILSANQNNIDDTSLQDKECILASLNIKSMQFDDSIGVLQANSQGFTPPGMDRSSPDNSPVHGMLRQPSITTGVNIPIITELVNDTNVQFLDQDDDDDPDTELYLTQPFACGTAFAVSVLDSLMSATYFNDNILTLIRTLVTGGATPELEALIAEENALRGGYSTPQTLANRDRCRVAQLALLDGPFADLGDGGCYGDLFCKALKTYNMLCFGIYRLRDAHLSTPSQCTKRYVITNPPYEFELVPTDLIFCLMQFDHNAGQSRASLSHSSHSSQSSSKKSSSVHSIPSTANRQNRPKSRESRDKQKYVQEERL
Chain of KCa1.1 (Q12791 whole entry): as the sequence (Q12791 whole entry, the tested form may be a part) above
Chain of iberiotoxin (P24663 whole entry): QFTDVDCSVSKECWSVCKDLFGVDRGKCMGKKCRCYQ

As a reminder, the inhibition is the drop in the measured response relative to a control, in per cent. Consider `CC(C)(O)[C@H]1O[C@H]2CC[C@@]3(C)[C@@](O)(CC[C@H]4Cc5c([nH]c6ccccc56)[C@@]43C)C2=CC1=O` [Paxilline], for which the inhibition at 1 µM in assay [1] was over 95%.

For the compound “IbTx-D19C: biologically inactive form of IbTx-D19C from AgBF4 deprotection of IbTx-D19C-Acm (QFTDVDCSVSKECWSVCKCLFGVDRGKC[Met(O)]GKKCRCYQ; ends and bridges not checked; UniProt P24663 1-37, looked up, variant D19C)”, in assay [2], the biological activity result is “biologically inactive”.

For orientation: Kd means the constant that tells how readily two partners part at equilibrium. Turning to iberiotoxin (from UniProt P24663), in the assay with KCa1.1, the Kd was under 1 nM.
